Assay results: ChEMBL document CHEMBL1811844, “Design, synthesis, and biological evaluation of triazolo-pyrimidine derivatives as novel inhibitors of hepatitis B virus surface antigen (HBsAg) secretion” (J Med Chem, 2011)

What was measured:
Format in all cases: ADME, organism-based
Conditions in all cases: in vivo
Rattus norvegicus [1] = test: Cmax in fasted Sprague-Dawley rat plasma at 25 mg/kg, po after 6 hrs by LC/MS/MS analysis; set-up: dose 25 mg/kg, route oral
In short: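 Male rats, 3 per treatment, fitted with jugular vein cannulae two days before dosing and fasted 12 h (water allowed). Compound given by gavage at 25 mg/kg, formulated at 2 mg/mL in 1:1 NMP:Solutol HS15 diluted with saline. Blood taken predose and at 5, 15, 30 min, 1, 3 and 6 h. Plasma quantified by LC/MS against an 8-point standard curve; Cmax calculated by standard methods.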

Rattus norvegicus [2] = test: Half life in fasted Sprague-Dawley rat plasma at 5 mg/kg, iv by LC/MS/MS analysis; set-up: dose 5 mg/kg, route intravenous
In short: (§1)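 Male Sprague-Dawley rats, 3 per treatment, carried jugular cannulae and were fasted 12 h with water. Compound was formulated at 2 mg/mL in 1:1 NMP:Solutol HS15 diluted with saline. Dosing was 5 mg/kg iv or 25 mg/kg oral gavage. Blood was drawn predose and at 5, 15, 30 min, 1, 3 and 6 h. Plasma was quantified by LC-MS/MS against an 8-point standard curve.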

Rattus norvegicus [3] = test: Total body clearance in fasted Sprague-Dawley rat at 5 mg/kg, iv by LC/MS/MS analysis; set-up: dose 5 mg/kg, route intravenous; in short: as §1
Rattus norvegicus [4] = test: Volume of distribution at steady state in fasted Sprague-Dawley rat at 5 mg/kg, iv by LC/MS/MS analysis; set-up: dose 5 mg/kg, route intravenous; in short: as §1
Rattus norvegicus [5] = test: Oral bioavailability in fasted Sprague-Dawley rat at 25 mg/kg after 6 hrs by LC/MS/MS analysis; in short: as §1

Fc1cccc(F)c1C1C=C(c2ccc(Cl)cc2)Nc2ncnn21 (stereo not given)
Cmax (Rattus norvegicus [1]): 1937 ng/mL
t1/2 (Rattus norvegicus [2]): 2.4 h
CL (Rattus norvegicus [3]): 17 mL/min/kg
Vdss (Rattus norvegicus [4]): 2.6 L/kg
F (Rattus norvegicus [5]): 42%
